Here are results for 24 compounds from ChEMBL document CHEMBL1828601, “Small molecule peptidomimetic inhibitors of importin α/β mediated nuclear transport” (Bioorg Med Chem, 2010).

The structures appear in SMILES notation. Activity calls are given as the source filed them. The rule behind the calls is not given here.

Experiment [1] is described as follows: Inhibition of importin-beta binding to immobilized GST-FG domain of Nup153 at 50 uM by surface plasmon resonance assay. On the technique in general: Surface plasmon resonance follows binding to a sensor surface in real time, without labels.
Experiment [2] has as its system FGM. The experiment in a line: Inhibition of importin alpha/beta-mediated nuclear transportation of Alexa555-BSA-NLS in human FGM cell nucleus at 500 uM after 30 mins by fluorescence microscopy. It is filed as cell-based.
Experiment [3] can be described thus: Inhibition of importin-beta binding to immobilized GST-IBB domain of importin alpha at 50 uM by surface plasmon resonance assay.
Experiment [4] in a line: Inhibition of importin-beta binding to immobilized GST-RanQLGTP at 50 uM by surface plasmon resonance assay.
Experiment [5] deals with FGM. The experiment in a line: Selectivity ratio of IC50 for importin alpha/beta-mediated nuclear transportation of Alexa555-BSA-NLS to IC50 for importin alpha/beta-mediated nuclear transportation of Alexa555-GST-M9 in human FGM cell nucleus. It is filed as cell-based.
Experiment [6] is described as follows: Inhibition of importin alpha/beta-mediated nuclear transportation of Alexa555-BSA-NLS in human FGM cell nucleus after 30 mins by fluorescence microscopy. The class given is cell-based.
Experiment [7] concerns FGM. The experiment in a line: Inhibition of importin alpha/beta-mediated nuclear transportation of Alexa555-GST-M9 in human FGM cell nucleus at 500 uM after 30 mins by fluorescence microscopy. It is filed as cell-based. Put shortly: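 Transportin-dependent import measured the same way in permeabilized FGM cells, with 0.5 μM Alexa555-GST-M9 cargo in place of BSA-NLS. Conditions: 3 mg/ml HeLa cytosol, ATP-regenerating system, 0.2 mM GTP, 1% DMSO, 30 min at 30°C. Positive control was 1 mg/ml WGA. Nuclear cargo fluorescence quantified per nucleus by automated imaging.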

The term Kd denotes the equilibrium constant for the complex coming apart. Read a high Kd as lower affinity. As a reminder, the IC50 is the concentration at which inhibition is half-maximal. As for `CC[C@H](C)[C@H](N)C(=O)Nc1ccc(C(=O)N[C@@H](CCc2ccccc2)C(=O)O)cc1OCc1ccccc1`, the Kd in experiment [1] worked out at 16 nM; in experiment [3], 42 nM; in experiment [4], 61 nM. In addition, the inhibition result in the experiment on FGM [2] was “Active”. The Ratio IC50 in the experiment on FGM [5] was greater than 15. This compound also displayed an IC50 in experiment [6] of 106000 nM.

Take `CC[C@@H](C)[C@H](N)C(=O)Nc1ccc(C(=O)N[C@H](C(=O)O)[C@@H](C)CC)cc1OCc1c[nH]cn1`: the inhibition entry in the experiment with FGM [2] and with FGM [7] was “inactive” each time.

Turning to `C[C@@H](O)[C@H](N)C(=O)N1C[C@@H](C(=O)NCCc2c[nH]cn2)[C@H](C(=O)NCCc2c[nH]c3ccccc23)C1`, the inhibition result with FGM [2] and with FGM [7] was “inactive” each time.

Regarding `CSCC[C@H](N)C(=O)Nc1ccc(C(=O)N[C@@H](CCc2ccccc2)C(=O)O)cc1OCc1ccc(Cl)cc1`, the inhibition result with FGM [2] and in the experiment on FGM [7] was “Active” throughout.

With `NCCCCNC(=O)[C@@H]1CN(C(=O)[C@@H](N)Cc2ccc3ccccc3c2)C[C@H]1C(=O)NCCc1ccc2ccccc2c1`, the inhibition result with FGM [2] and with FGM [7] was “inactive” in each case.

On to `NC(=O)C[C@H](N)C(=O)Nc1ccc(C(=O)N[C@@H](CCc2ccccc2)C(=O)O)cc1OCc1ccc(Cl)cc1`, for which the inhibition result in the experiment on FGM [2] and in the experiment with FGM [7] was “Active” throughout.

For the compound `CC[C@@H](C)[C@H](NC(=O)c1ccc(NC(=O)[C@@H](N)CO)c(OCc2c[nH]cn2)c1)C(=O)O`, the inhibition result with FGM [2] and in the experiment on FGM [7] was “Active” in each case.

`NCC(=O)Nc1ccc(C(=O)N[C@@H](CCc2ccccc2)C(=O)O)cc1OCc1ccc(Cl)cc1`: the inhibition result with FGM [2] and in the experiment on FGM [7] was “inactive” in each case.

Regarding `CC[C@H](C)[C@H](NC(=O)c1ccc(NC(=O)[C@@H](N)Cc2ccc(Cl)cc2)c(OCc2c[nH]cn2)c1)C(=O)O`, the inhibition entry in the experiment on FGM [2] and in the experiment with FGM [7] was “inactive” each time.

Turning to `CSCC[C@H](N)C(=O)N1C[C@@H](C(=O)NCCc2c[nH]cn2)[C@H](C(=O)NCCc2c[nH]c3ccccc23)C1`, the inhibition entry with FGM [2] and in the experiment with FGM [7] was “inactive” in each case.

As for `CSCC[C@H](N)C(=O)N1C[C@@H](C(=O)NCCCCN)[C@H](C(=O)NCCc2ccc3ccccc3c2)C1`, the inhibition entry with FGM [2] and with FGM [7] was “inactive” in each case.

With `CC[C@H](C)[C@H](N)C(=O)N1C[C@@H](C(=O)NCCc2c[nH]cn2)[C@H](C(=O)NCCc2c[nH]c3ccccc23)C1`, the inhibition entry with FGM [2] and in the experiment with FGM [7] was “Active” throughout.

Turning to `C[C@H](N)C(=O)Nc1ccc(C(=O)N[C@@H](CCc2ccccc2)C(=O)O)cc1OCc1ccc(Cl)cc1`, the inhibition entry in the experiment on FGM [2] and with FGM [7] was “Active” in each case.

Consider `CC(C)[C@H](N)C(=O)N1C[C@@H](C(=O)NCCc2c[nH]cn2)[C@H](C(=O)NCCc2c[nH]c3ccccc23)C1`, for which the inhibition entry in the experiment with FGM [2] and in the experiment on FGM [7] was “inactive” in each case.

Turning to `NCCCCNC(=O)[C@@H]1CN(C(=O)[C@@H](N)CCc2ccc(O)cc2)C[C@H]1C(=O)NCCc1ccc2ccccc2c1`, the inhibition result in the experiment with FGM [2] and with FGM [7] was “inactive” throughout.

For the compound `CC(C)C[C@H](N)C(=O)N1C[C@@H](C(=O)NCCc2c[nH]cn2)[C@H](C(=O)NCCc2c[nH]c3ccccc23)C1`, the inhibition result in the experiment with FGM [2] and with FGM [7] was “inactive” each time.

In the case of `CC[C@@H](C)[C@H](N)C(=O)Nc1ccc(C(=O)N[C@@H](CCc2ccccc2)C(=O)O)cc1OCc1ccc(Cl)cc1`, the inhibition result in the experiment with FGM [2] and with FGM [7] was “Active” each time.

Consider `CC[C@@H](C)[C@H](NC(=O)c1ccc(NC(=O)[C@@H](N)[C@@H](C)O)c(OCc2c[nH]cn2)c1)C(=O)O`, for which the inhibition result with FGM [2] and in the experiment on FGM [7] was “inactive” throughout.

Turning to `N[C@@H](Cc1ccc2ccccc2c1)C(=O)N1C[C@@H](C(=O)NCCc2c[nH]cn2)[C@H](C(=O)NCCc2c[nH]c3ccccc23)C1`, the inhibition result in the experiment with FGM [2] and in the experiment with FGM [7] was “Active” throughout.

Take `C[C@@H](O)[C@H](N)C(=O)Nc1ccc(C(=O)N[C@@H](CCc2ccccc2)C(=O)O)cc1OCc1ccc(Cl)cc1`: the inhibition entry with FGM [2] and in the experiment with FGM [7] was “inactive” each time.

As for `CC[C@H](C)[C@H](NC(=O)c1ccc(NC(=O)[C@@H](N)Cc2ccc(OC)cc2)c(OCc2c[nH]cn2)c1)C(=O)O`, the inhibition result with FGM [2] and in the experiment on FGM [7] was “inactive” each time.

Regarding `N[C@@H](Cc1c[nH]c2ccccc12)C(=O)N1C[C@@H](C(=O)NCCc2c[nH]cn2)[C@H](C(=O)NCCc2c[nH]c3ccccc23)C1`, the inhibition entry in the experiment on FGM [2] and with FGM [7] was “Active” throughout.

With `CC[C@H](C)[C@H](NC(=O)c1ccc(NC(=O)[C@@H](N)Cc2c[nH]c3ccccc23)c(OCc2c[nH]cn2)c1)C(=O)O`, the inhibition entry in the experiment with FGM [2] and in the experiment on FGM [7] was “inactive” each time.

As for `COc1ccc(C[C@H](N)C(=O)N2C[C@@H](C(=O)NCCc3c[nH]cn3)[C@H](C(=O)NCCc3c[nH]c4ccccc34)C2)cc1`, the inhibition result with FGM [2] and in the experiment on FGM [7] was “Active” throughout.
